The results in this text go back to ChEMBL document CHEMBL4014336 (J Med Chem, 2017).

Some results are limits rather than exact numbers.

As a reminder, the IC50 is the concentration that gives 50% inhibition. A word on the EC50: it is the concentration that produces a half-maximal response. A word on the half-life: it is the time in which the quantity being followed falls by half. Usually Emax stands for the maximal effect, on the per cent scale that the assay sets.

In data set [1] the target is 11-beta-hydroxysteroid dehydrogenase 1 (Mus musculus, UniProt P50172).
Sequence of 11-beta-hydroxysteroid dehydrogenase 1 (P50172 whole entry): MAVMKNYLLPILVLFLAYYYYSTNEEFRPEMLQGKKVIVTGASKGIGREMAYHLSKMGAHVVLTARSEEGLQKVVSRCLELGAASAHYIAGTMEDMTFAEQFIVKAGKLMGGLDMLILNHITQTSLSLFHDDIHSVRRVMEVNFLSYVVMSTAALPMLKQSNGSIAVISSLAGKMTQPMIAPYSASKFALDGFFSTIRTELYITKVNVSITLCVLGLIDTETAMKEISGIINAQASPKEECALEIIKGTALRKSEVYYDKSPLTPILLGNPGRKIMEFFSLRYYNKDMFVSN
A short description of data set [2]: (§1) Metabolic stability in human liver microsomes assessed as parent compound remaining after 10 mins. As to conditions: liver microsomes, read-out: Stability. The data set is classed as ADME, microsome. The method, boiled down:
(§2)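 Parent compound remaining after a 10 min incubation with human, mouse or rat liver microsomes.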
In general terms: Microsomes from liver hold many membrane-bound enzymes, among them those of drug oxidation.

Data set [3] in a line: (§3) Metabolic stability in mouse liver microsomes assessed as parent compound remaining after 10 mins. The data set is classed as ADME, microsome. Particulars: liver microsomes, read-out: Stability. The method, boiled down: as §2
Data set [4] has as its system Liver. In words: (§4) Metabolic stability in rat liver microsomes assessed as parent compound remaining after 10 mins. The data set is classed as ADME, microsome. Particulars: microsomes, 10 min. The method, boiled down: as §2
Data set [5] is described as follows: as §4. The data set is classed as ADME, microsome. Particulars: liver microsomes, read-out: Stability. The method, boiled down:
as §2

Data set [6] deals with Liver. The description is as §1. The data set is classed as ADME, microsome. As to conditions: microsomes, 10 min. The method, boiled down:
as §2

In data set [7] the test system is Liver. The data set is described as §3. The data set is classed as ADME, microsome. As to conditions: microsomes, 10 min. The method, boiled down:
as §2

Data set [8] is described as follows: Inhibition of cynomolgus monkey 11beta-HSD1. Set-up: species or system Macaca fascicularis.
The target of data set [9] is T1, Nuclear receptor subfamily 1 group I member 2 (Homo sapiens, UniProt O75469).
T1 sequence (O75469 whole entry): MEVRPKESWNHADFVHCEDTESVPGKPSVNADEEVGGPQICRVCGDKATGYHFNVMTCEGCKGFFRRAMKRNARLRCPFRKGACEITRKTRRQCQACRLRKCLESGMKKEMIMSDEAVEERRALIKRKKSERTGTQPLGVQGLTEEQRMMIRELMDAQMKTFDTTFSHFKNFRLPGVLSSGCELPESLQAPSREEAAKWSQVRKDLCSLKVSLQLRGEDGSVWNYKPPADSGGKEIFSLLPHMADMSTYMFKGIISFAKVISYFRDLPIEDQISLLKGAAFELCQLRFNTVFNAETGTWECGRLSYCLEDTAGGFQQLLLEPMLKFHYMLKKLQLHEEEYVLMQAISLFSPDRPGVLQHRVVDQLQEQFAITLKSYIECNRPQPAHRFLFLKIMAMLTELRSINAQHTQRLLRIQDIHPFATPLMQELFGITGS
The data set can be described thus: Activation of PXR (unknown origin). The class given is ADME. The method, boiled down: (§5)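 PXR transactivation assay; EC50 and maximal activation (Ymax, % of control) reported.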

A short description of data set [10]: Metabolic stability in mouse liver microsomes assessed as UGT-mediated glucuronidation of compound by measuring half life in presence of UDPGA. The class given is ADME. The method, boiled down: (§6)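 Liver microsomal glucuronidation incubations in the presence of UDPGA; parent half-life determined.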
Data set [11] is described as follows: Metabolic stability in human liver microsomes assessed as UGT-mediated glucuronidation of compound by measuring half life in presence of UDPGA. The class given is ADME. The method, boiled down: as §6
For a further data set, the target named is PXR (Homo sapiens, UniProt O75469). In words: Activation of PXR (unknown origin) relative to control. The class given is ADME. The method, boiled down:
as §5

The test system of the next data set is Mus musculus. In words: In vivo inhibition of 11beta-HSD1 in po dosed non-fasting diet-induced obese mouse assessed as decrease in corticosterone excursion in plasma pretreated for 60 mins followed by DHC administration measured up to 120 mins by enzyme immunosorbent assay. The class given is functional. The method, boiled down:
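Nonfasting diet-induced obese male mice, groups of n = 6 matched for body weight; tail bleed at −60 min, then oral vehicle (0.5% Methocel, 0.1% Tween 80 in water) or drug. At 60 min, bleed and oral DHC 10 mg/kg. Bleeds at 30, 60 and 120 min post-DHC. Plasma corticosterone measured by enzyme immunosorbent assay; drug levels in terminal bleed.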

Take `O=C(CC1(c2ccccc2)C2CC3CC1CC(C2)C3O)N1CC(O)C1` (racemic) [BMS-816336]: the 50% inhibitory concentration (IC50) in data set [1] amounted to 68 nM. The remaining at 10 min in data set [2] was found to be 88%; in data set [3], 82%. In addition, the Stability in the data set with Liver [4] is 72%.
Regarding `COc1ccc(C2(CC(=O)N3CC(O)C3)C3CC4CC2CC(C3)C4O)cc1` (racemic), the remaining at 10 min in data set [2] was 98%; in [3] it was 71%; in data set [5] it was 70%.
For the molecule `O=C(CC1(c2ccccc2)C2CC3CC1CC(C2)C3O)N1CC(O)C1` (stereo in doubt; form 1), the Stability in the data set on Liver [6] is given as 89%; with Liver [7], 65%; with Liver [4], 36%. For the same molecule, the IC50 in [8] is 16 nM.
As to `O=C(CC1(c2ccc(F)cc2)C2CC3CC1CC(O)(C3)C2)N1CC(O)C1` (configuration not stated), the remaining at 10 min is 100% in data set [2], 80 to 100% in [3] and 82 to 85% in data set [5]. In data set [9], this molecule returned a concentration for a half-maximal effect (EC50) greater than 50000 nM.
As for `Fc1ccc(C2(Cc3nnn[nH]3)C3CC4CC(C3)CC2C4)cc1` (configuration not stated), the half-life in data set [10] is greater than 1 h; in [11] it was greater than 2 h.
`COC12CC3CC(C1)C(CC(=O)N1CC(O)C1)(c1ccc(F)cc1)C(C3)C2` (configuration not stated): the remaining at 10 min in [2] was 27 to 72%; in data set [3] it was 17 to 55%; in data set [5] it was 6 to 14%. In addition, the EC50 in data set [9] is greater than 50000 nM.
`O=C(CC1(c2ccc(F)cc2)C2CC3CC1CC(C2)C3O)N1CC(O)C1` (racemic) had a 50% inhibitory concentration (IC50) in data set [1] of 43 nM. Moreover, the remaining at 10 min in data set [2] came out at 95%; in [3], 92%. In addition, the EC50 in data set [9] is greater than 50000 nM. The same molecule had an Emax on PXR of 4%. In addition, the Stability in the data set with Liver [4] is recorded as 88%.
For the molecule `Cc1ccc(C2(CC(=O)N3CC(O)C3)C3CC4CC2CC(C3)C4O)cc1` (racemic), the results for the remaining at 10 min in data set [2], in data set [3] and in [5] were 75%, 72% and 26%, respectively.
With `O=C(CC1(c2ccc(F)cc2)C2CC3CC(C2)CC1(O)C3)N1CC(O)C1` (racemic), the results for the remaining at 10 min in data set [2], in data set [3] and in data set [5] were 25%, 11% and 2%, respectively. The molecule further registered a concentration giving a half-maximal response (EC50) in data set [9] greater than 50000 nM.
With `O=C(CC1(c2ccncc2)C2CC3CC1CC(C2)C3O)N1CC(O)C1` (racemic), the remaining at 10 min in [2] turned out to be 92%; in data set [3], 94%; in data set [5], 100%.
For `CC1(O)C2CC3CC1CC(C2)C3(CC(=O)N1CC(O)C1)c1ccc(F)cc1` (racemic), in that order: 84%, 66% and 47%.
With `N#CC12CC3CC(C1)C(CC(=O)N1CC(O)C1)(c1ccc(F)cc1)C(C3)C2` (configuration not stated), the figures for the remaining at 10 min in data set [2], in data set [3] and in data set [5] were 62%, 42% and 46%, respectively. The molecule also yielded an EC50 in data set [9] greater than 50000 nM.
As to `O=C(CC1(c2ccc(F)cc2)C2CC3CC1CC(C2)C3O)N1CC(O)C1` (stereo in doubt), the IC50 in data set [1] was 150 nM; in [8], 24.8 nM. The values for the Stability in the data set with Liver [6], in the data set on Liver [7] and with Liver [4] were 85%, 78% and 58%, respectively.
Take `CC1(O)C2CC3CC(C2)C(CC(=O)N2CC(O)C2)(c2ccc(F)cc2)C1C3` (racemic): the figures for the remaining at 10 min in [2], in [3] and in data set [5] were 41%, 17% and 23%, respectively. Also, the EC50 in data set [9] is greater than 50000 nM.
Consider `N#CC1C2CC3CC1CC(C2)C3(CC(=O)N1CC(O)C1)c1ccc(F)cc1` (racemic), for which the remaining at 10 min came to 53% in data set [2], 47% in data set [3] and 27% in data set [5].
Turning to `O=C(CC1(c2ccc(C(F)(F)F)cc2)C2CC3CC1CC(C2)C3O)N1CC(O)C1` (racemic), the results for the remaining at 10 min in data set [2], in data set [3] and in data set [5] were 57%, 71% and 0%, respectively.
For `O=C(CC1(c2ccc(-c3ccc(F)cc3)cc2)C2CC3CC1CC(C2)C3O)N1CC(O)C1` (racemic), in that order: 39%, 10% and 5%.
For `O=C(CC1(c2ccccc2)C2CC3CC1CC(C2)C3O)N1CC(O)C1` (stereo in doubt; form 2), in the data set on Mus musculus, the inhibition result is “Dose-dependent effect”.
In the case of `NC(=O)CC1(c2ccc(F)cc2)C2CC3CC(C2)CC1C3` (configuration not stated), the half-life in [10] and in data set [11] was greater than 2 h throughout.
In the case of `O=C(CC1(c2ccc(-c3ccncc3)cc2)C2CC3CC1CC(C2)C3O)N1CC(O)C1` (racemic), the remaining at 10 min in [2] was found to be 28%; in data set [3] it was 42%; in data set [5] it was 53%.
The like results for `O=C(CC1(C2CCCCC2)C2CC3CC1CC(C2)C3O)N1CC(O)C1` (racemic) were, in that order, 100%, 24% and 14%.
For `Cc1ccccc1C1(CC(=O)N2CC(O)C2)C2CC3CC1CC(C2)C3O` (racemic), in that order: 62%, 77% and 25%.
Consider `Cc1cccc(C2(CC(=O)N3CC(O)C3)C3CC4CC2CC(C3)C4O)c1` (racemic), for which the figures for the remaining at 10 min in data set [2], in [3] and in [5] were 84%, 54% and 22%, respectively.
`NC(=O)C12CC3CC(C1)C(CC(=O)N1CC(O)C1)(c1ccc(F)cc1)C(C3)C2` (configuration not stated): the remaining at 10 min in [2] was 82 to 100%; in data set [3], 73 to 77%; in [5] it was 62 to 79%. The molecule further came in with an EC50 in data set [9] greater than 50000 nM.
Take `O=C(CC1(c2ccc(F)cc2)C2CC3CC1CC(F)(C3)C2)N1CC(O)C1` (configuration not stated): the results for the remaining at 10 min in [2], in data set [3] and in data set [5] were 38 to 69%, 13 to 38% and 5 to 9%, respectively. For the same molecule, the EC50 in data set [9] was greater than 25000 nM.
For `O=C(CC1(Cc2ccccc2)C2CC3CC1CC(C2)C3O)N1CC(O)C1` (racemic), the remaining at 10 min in data set [2] worked out at 63%; in [3], 33%; in [5], 3%.
On to `O=C(CC1(c2ccc(F)cc2)C2CC3CC1CC(C2)C3O)N1CC(O)C1` (single isomer, unassigned; enantiomer 2), for which the Stability in the data set with Liver [6] amounted to 90%; with Liver [7], 82%; in the data set on Liver [4], 75%. This molecule also came in with an IC50 in data set [8] of 6.9 nM.
Take `CS(=O)(=O)c1ccc(C2(CC(=O)N3CC(O)C3)C3CC4CC2CC(C3)C4O)cc1` (racemic): the results for the remaining at 10 min in [2], in data set [3] and in data set [5] were 100%, 100% and 98%, respectively.
Consider `O=C(CC1(c2ccc(Cl)cc2)C2CC3CC1CC(C2)C3O)N1CC(O)C1` (racemic), for which the remaining at 10 min in data set [2] was 81%; in data set [3], 73%; in data set [5], 58%.
For `O=C(CC1(c2ccccn2)C2CC3CC1CC(C2)C3O)N1CC(O)C1` (racemic), in that order: 100%, 93% and 90%.
In data set [1], `O=C(CC1(c2ccc(F)cc2)C2CC3CC(C2)CC1C3)N1CC[C@@H]1CO` (some centres not stated) came in with a concentration for half-maximal inhibition (IC50) of 12 nM.
`N#Cc1ccc(C2(CC(=O)N3CC(O)C3)C3CC4CC2CC(C3)C4O)cc1` (racemic): the remaining at 10 min in data set [2] came to 100%; in data set [3] it was 87%; in data set [5], 95%.
For `O=C(CC1(c2ccc(F)cc2)C2CC3CC(C2)CC1C3)N1CC(O)C1` (configuration not stated), the EC50 in [9] worked out at 6700 nM. The same molecule registered a maximal effect (Emax) at PXR of 37%.
For `O=C(CC1(c2ccc(F)cc2)C2CC3CC(C2)CC1C3)N1CC[C@H]1CO` (some centres not stated), in data set [1], the IC50 worked out at 1850 nM.
For the molecule `O=C(CC1(c2cccc(Cl)c2)C2CC3CC1CC(C2)C3O)N1CC(O)C1` (racemic), the remaining at 10 min is 85% in data set [2], 66% in data set [3] and 37% in [5].
For `NC(=O)C1C2CC3CC1CC(C2)C3(CC(=O)N1CC(O)C1)c1ccc(F)cc1` (racemic), in that order: 100%, 99% and 92%.
Take `O=C(CC1(c2cccnc2)C2CC3CC1CC(C2)C3O)N1CC(O)C1` (racemic): the figures for the remaining at 10 min in [2], in data set [3] and in [5] were 86%, 58% and 92%, respectively.
